# Source: ChEMBL document CHEMBL4622968, “Discovery of [1,2,4]triazolo[4,3-a]pyridines as potent Smoothened inhibitors targeting the Hedgehog pathway with improved antitumor activity in vivo” (Bioorg Med Chem, 2020)
# Active and inactive are the calls of the source. The calls are words filed in the database; no cut-off is given here.
# Tests used:
# MDA-MB-468 [1] = test: Antiproliferation activity against human MDA-MB-468 cells assessed as reduction in cell viability incubated for 72 hr by MTT assay; assay type: functional, cell-based; settings: MDA-MB-468, 72 h
# How it was run: (§1)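 MTT assay. Cells were plated overnight and exposed to a range of concentrations for 72 h. MTT was then added for 4 h and absorbance read at 570 nm. Inhibition% = [(control − compound)/(control − blank)] × 100. IC50 was fitted from the curves. Mean ± S.D. of 3–5 separate experiments. RPMI 1640 + 10% FBS; MCF10A in DMEM/F12 with 5% horse serum, EGF, hydrocortisone, insulin and cholera toxin.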
# [2] = Inhibition of hedgehog pathway in mouse NIH/3T3 cells harboring GRE-Luc assessed as inhibition of SAG-induced Hh signaling pathway by dual luciferase reporter gene assay; assay type: cell-based; settings: NIH3T3
# How it was run: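 NIH3T3 cells co-transfected with 8×3' Gli-BS-delta51-Luc II firefly reporter and pRL-TK Renilla plasmid; after 24 h treated with compounds plus SAG (pathway activator). Gli luciferase normalized to Renilla (dual-luciferase read-out); IC50 = concentration halving normalized signal; mean ± S.D. of 3–5 separate experiments.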
# U-251 = test: Antiproliferation activity against human U251 cells assessed as reduction in cell viability incubated for 72 hrs by MTT assay; assay type: functional, cell-based; settings: U-251, 72 h; how it was run: as §1
# HeLa = test: Antiproliferation activity against human HeLa cells assessed as reduction in cell viability incubated for 72 hrs by MTT assay; assay type: functional, cell-based; how it was run: as §1
# T47D = test: Antiproliferation activity against human T47D cells assessed as reduction in cell viability incubated for 72 hr by MTT assay; assay type: functional, cell-based; how it was run: as §1
# MDA-MB-231 = test: Antiproliferation activity against human MDA-MB-231 cells assessed as reduction in cell viability incubated for 72 hrs measured after 4 hrs by MTT assay; assay type: functional, cell-based; how it was run: as §1
# AN3-CA = test: Antiproliferation activity against human AN3CA cells assessed as reduction in cell viability incubated for 72 hr by MTT assay; assay type: functional, cell-based; how it was run: as §1
# MCF7 = test: Antiproliferation activity against human MCF7 cells assessed as reduction in cell viability incubated for 72 hrs by MTT assay; assay type: functional, cell-based; settings: MCF7, 72 h; how it was run: as §1
# A549 = test: Antiproliferation activity against human A549 cells assessed as reduction in cell viability incubated for 72 hrs by MTT assay; assay type: functional, cell-based; settings: A549, 72 h; how it was run: as §1
# Protein smoothened [3] = target: T1, Protein smoothened (Homo sapiens, UniProt Q99835); test: Binding affinity to recombinant human Smo receptor assessed as association constant at equilibrium by SPR analysis
# Protein smoothened [4] = target: T1, Protein smoothened; test: Binding affinity to recombinant human Smo receptor assessed as association rate constant by SPR analysis
# How it was run: (§2)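 Surface plasmon resonance with recombinant Smo protein, run in PBS at a flow rate of 2 μL/s and 4 °C. Analytes were injected at 2.5, 5 and 10 μM. The chip was regenerated with 0.5% SDS:glycine-HCl pH 2.0 (1:1). ka, kd, Rmax, KA and KD came from a global fit of the sensorgrams.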
# Protein smoothened [5] = target: T1, Protein smoothened; test: Binding affinity to recombinant human Smo receptor assessed as maximum response at equilibrium by SPR analysis; how it was run: as §2
# Protein smoothened [6] = target: T1, Protein smoothened; test: Binding affinity to recombinant human Smo receptor assessed as dissociation rate constant by SPR analysis; how it was run: as §2
# Protein smoothened [7] = target: T1, Protein smoothened; test: Binding affinity to recombinant human Smo receptor assessed as dissociation constant at equilibrium by SPR analysis
# [8] = Acute toxicity in Kunming mouse assessed as lethality through intragastric administration observed for 14 days; settings: in vivo, po
# How it was run: (§3)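 Kunming mice, groups of 5 female and 5 male per dose, dosed once by gavage at graded doses; mortality recorded over 14 days as dead/treated and percent. LD50 derived by improved Karber's method: LD50 = lg^-1[xm − i(ΣP − 0.5)], xm log of maximal dose, i log ratio of neighbouring doses; 95% confidence intervals given.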
# [9] = Toxicity in BALB/c mouse xenografted with human MDA-MB-468 cells assessed as body weight at 80 to 100 mg/kg, ig measured every day for 21 day; assay type: organism-based; settings: in vivo, po, 504 h
# How it was run: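 Female BALB/c nude mice, 6–8 weeks, given 1.0×10^7 MDA-MB-468 cells s.c. in right posterior flank; at 100 mm3 tumours, randomized into groups of five. Daily gavage at 80 or 100 mg/kg in saline with 0.1% Tween 80, or vehicle alone; body weight recorded daily, tumour volume every 2 days; sacrificed day 21.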
# [10] = Acute toxicity in Kunming mouse assessed as mortality at 2667 mg/kg, ig observed for 14 days relative to control; assay type: organism-based; settings: in vivo, po, read-out: Activity; how it was run: as §3
# [11] = Acute toxicity in Kunming mouse assessed as mortality at 741 mg/kg, ig observed for 14 days relative to control; assay type: organism-based; settings: in vivo, po, read-out: Activity; how it was run: as §3
# MCF-10A = test: Cytotoxicity against human MCF10A cells assessed as cell viability incubated for 72 hrs measured by MTT assay; assay type: cell-based; how it was run: as §1
# [12] = Acute toxicity in Kunming mouse assessed as mortality at 4000 mg/kg, ig observed for 14 days relative to control; assay type: organism-based; settings: in vivo, po, read-out: Activity; how it was run: as §3
# MDA-MB-468 [13] = test: Inhibition of hedgehog pathway in human MDA-MB-468 cells assessed as decrease in Smo protein levels in cilia at 28 uM incubated for 24 hrs by immunostaining based confocal microscopic analysis; assay type: cell-based
# How it was run: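 MDA-MB-468 cells were treated at 28 μM for 24 h with or without SAG. Cilia were immunostained for acetylated α-tubulin and Smo and imaged by confocal microscopy. Comparisons were made against DMSO and against SAG alone.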
# [14] = Acute toxicity in Kunming mouse assessed as mortality at 1778 mg/kg, ig observed for 14 days relative to control; assay type: organism-based; settings: in vivo, po, read-out: Activity; how it was run: as §3
# [15] = Acute toxicity in Kunming mouse assessed as mortality at 1111 mg/kg, ig observed for 14 days relative to control; assay type: organism-based; settings: in vivo, po, read-out: Activity; how it was run: as §3
# T1 sequence (Q99835 whole entry): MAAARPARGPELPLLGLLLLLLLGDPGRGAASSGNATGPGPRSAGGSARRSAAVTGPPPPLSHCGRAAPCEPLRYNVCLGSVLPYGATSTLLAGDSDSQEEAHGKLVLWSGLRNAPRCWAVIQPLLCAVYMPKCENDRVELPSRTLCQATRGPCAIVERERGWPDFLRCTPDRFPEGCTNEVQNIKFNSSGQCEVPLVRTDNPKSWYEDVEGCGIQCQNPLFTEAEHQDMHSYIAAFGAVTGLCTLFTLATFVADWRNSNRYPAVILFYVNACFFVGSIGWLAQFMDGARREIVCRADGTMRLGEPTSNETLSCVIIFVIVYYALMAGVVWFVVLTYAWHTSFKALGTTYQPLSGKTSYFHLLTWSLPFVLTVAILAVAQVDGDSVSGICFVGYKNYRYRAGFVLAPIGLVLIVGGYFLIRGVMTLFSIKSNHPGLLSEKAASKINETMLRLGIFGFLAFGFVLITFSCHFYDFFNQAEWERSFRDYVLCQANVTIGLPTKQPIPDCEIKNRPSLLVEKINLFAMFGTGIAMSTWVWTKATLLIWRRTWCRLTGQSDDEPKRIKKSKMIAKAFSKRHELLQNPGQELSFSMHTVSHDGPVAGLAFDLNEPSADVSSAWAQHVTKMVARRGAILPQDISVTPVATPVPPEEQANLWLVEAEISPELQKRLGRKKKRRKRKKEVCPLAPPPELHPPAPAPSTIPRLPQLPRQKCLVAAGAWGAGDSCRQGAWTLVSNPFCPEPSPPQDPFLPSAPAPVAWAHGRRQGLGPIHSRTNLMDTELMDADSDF
IC50 (MDA-MB-468 [1]) [µM],IC50 [2] [µM],IC50 (U-251) [µM],IC50 (HeLa) [µM],IC50 (T47D) [µM],IC50 (MDA-MB-231) [µM],IC50 (MCF7) [µM],IC50 (A549) [µM],Ka (Protein smoothened [4]) [M⁻¹ s⁻¹],Rmax (Protein smoothened [5]) [RU],Kdiss (Protein smoothened [6]) [×10⁻³ /s],SMILES,IC50 (AN3-CA) [µM],other results
57.6,> 10,> 100,> 100,> 100,> 100,> 100,72.3,,,,O=C(Nc1ccc(Cl)c(-c2nnc3c(Cl)cccn23)c1)c1c(F)cccc1Cl,> 100,
> 100,2.98,> 100,86.4,> 100,> 100,88.9,> 100,,,,CS(=O)(=O)c1cccc(C(=O)Nc2ccc(Cl)c(-c3nnc4c(Cl)cccn34)c2)c1,> 100,
22.3,0.096,> 100,61.9,70.8,> 100,62.8,> 100,111,49.2,1.51,O=C(Nc1ccc(Cl)c(-c2nnc3c(Cl)cccn23)c1)c1ccc(C(F)(F)F)cc1F,41.2,KA (Protein smoothened [3]): 7.35 ×10⁴ /M; Kd (Protein smoothened [7]): 13.6 µM
> 100,> 10,74.3,79.8,> 100,> 100,> 100,> 100,,,,Cc1nc(C(=O)Nc2ccc(Cl)c(-c3nnc4c(Cl)cccn34)c2)cs1,> 100,
46,0.093,> 100,86.3,87.6,> 100,> 100,46.8,260,8.44,0.00275,O=C(Nc1ccc(Cl)c(-c2nnc3c(Cl)cccn23)c1)c1ccc(C(F)(F)F)nc1Cl,48.3,KA (Protein smoothened [3]): 9.43 ×10⁷ /M; Kd (Protein smoothened [7]): 0.0106 µM
34.3,> 10,> 100,> 100,> 100,> 100,> 100,> 100,,,,Cc1cc(Cl)ccc1C(=O)Nc1ccc(Cl)c(-c2nnc3c(Cl)cccn23)c1,> 100,
> 100,2.73,> 100,> 100,> 100,> 100,58.4,73.6,,,,O=C(Nc1ccc(Cl)c(-c2nnc3c(Cl)cccn23)c1)c1ccc(Cl)cc1,> 100,
> 100,> 10,> 100,> 100,> 100,> 100,> 100,> 100,,,,O=C(Nc1ccc(Cl)c(-c2nnc3c(Cl)cccn23)c1)c1cccnc1,> 100,
> 100,> 10,> 100,87.5,> 100,89.7,> 100,35.8,,,,O=C(Nc1ccc(Cl)c(-c2nnc3c(Cl)cccn23)c1)c1cccnc1Cl,> 100,

SMILES,IC50 (MDA-MB-468 [1]) [µM],IC50 [2] [µM],IC50 (U-251) [µM],IC50 (HeLa) [µM],IC50 (T47D) [µM],IC50 (MDA-MB-231) [µM],IC50 (MCF7) [µM],IC50 (A549) [µM],Ka (Protein smoothened [4]) [M⁻¹ s⁻¹],Rmax (Protein smoothened [5]) [RU],Kdiss (Protein smoothened [6]) [×10⁻³ /s],IC50 (AN3-CA) [µM],other results
CS(=O)(=O)c1ccc(C(=O)Nc2ccc(Cl)c(-c3ccccn3)c2)c(Cl)c1 [VISMODEGIB],79,0.1,> 100,61.7,> 100,> 100,> 100,> 100,179,4.63,0.0174,93,LD50 at 336 h [8]: 2010 mg/kg; Activity [9]: Non-Toxic; mortality at 336 h [10]: 60%; mortality at 336 h [11]: 10%; IC50 (MCF-10A): 89.5 µM; mortality at 336 h [12]: 80%; inhibition (MDA-MB-468 [13]): Active; mortality at 336 h [14]: 50%; mortality at 336 h [15]: 30%
